From publication PMC2805153 (Molecular cancer therapeutics, 2009)
Entries after “also recorded” stand apart in the source; their conditions may differ. Blank lines part the entries; values can stand above or below the molecule they belong to.

Assays:
[1] = system: human breast tumor cells; experiment: Growth assay, breast tumor cells in general; assay type: cell-based; conditions: SK-BR-3 and MDA-MB-231 breast tumor cells, 72 hours of treatment
Outline: (§1)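 SK-BR-3 and MDA-MB-231 cells were grown in RPMI 1640 with 1.5% FBS at 37°C and 5% CO2, seeded at 5,000/well, and rested 18–24 h. Test compound or vehicle was added for 72 h (DMSO ≤0.2%). CellTiter-Glo ATP luminescence gave viable cells.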

[2] = system: MDA-MB-231 breast tumor cells; experiment: Growth assay; assay type: cell-based, human
Outline: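 MDA-MB-231 cells went into RPMI 1640 with 1.5% FBS at 5,000/well and rested 18–24 h. Optional 1 h pretreatment with NOR-3 came next, then test compound or vehicle for 72 h (DMSO ≤0.2%). Viable cells were read as ATP luminescence (CellTiter-Glo).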

[3] = molecular target: PDE5A (Homo sapiens, UniProt O76074); experiment: Recombinant PDE isozyme IMAP FP assay; assay type: biochemical
Outline: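 Commercial recombinant PDE isozyme at 0.25 mg/mL, preincubated with test compound 30 min at 30°C. Substrate mix of 25 nM each fluorescein-cAMP and TAMRA-cGMP then added for 90 min at 30°C, with cAMP and cGMP hydrolysis read together. Binding reagent stops reaction; IMAP fluorescence polarization read. DMSO ≤2%. IC50 from 10 concentrations, ≥2 replicates each, versus vehicle, four-parameter logistic fit; experiments repeated at least twice.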

[4] = molecular target: PDE9A (Homo sapiens, UniProt O76083); experiment: Recombinant PDE isozyme IMAP FP assay; assay type: biochemical; conditions: cGMP substrate; SS tested up to 200 μM
[5] = system: SK-BR-3 breast tumor cells; experiment: Growth assay; assay type: cell-based; conditions: Homo sapiens, SK-BR-3, 72 h, read-out: growth inhibition IC50
Outline: as §1

[6] = system: breast tumor cells; experiment: Cell cycle distribution; assay type: cell-based, human; conditions: conditions of the growth assays, data not shown
[7] = molecular target: PDE10A (Homo sapiens, UniProt Q9Y233); experiment: Recombinant PDE isozyme IMAP FP assay; assay type: biochemical; conditions: SS tested up to 200 μM
Chain of PDE10A (Q9Y233 290-1055 limits assumed): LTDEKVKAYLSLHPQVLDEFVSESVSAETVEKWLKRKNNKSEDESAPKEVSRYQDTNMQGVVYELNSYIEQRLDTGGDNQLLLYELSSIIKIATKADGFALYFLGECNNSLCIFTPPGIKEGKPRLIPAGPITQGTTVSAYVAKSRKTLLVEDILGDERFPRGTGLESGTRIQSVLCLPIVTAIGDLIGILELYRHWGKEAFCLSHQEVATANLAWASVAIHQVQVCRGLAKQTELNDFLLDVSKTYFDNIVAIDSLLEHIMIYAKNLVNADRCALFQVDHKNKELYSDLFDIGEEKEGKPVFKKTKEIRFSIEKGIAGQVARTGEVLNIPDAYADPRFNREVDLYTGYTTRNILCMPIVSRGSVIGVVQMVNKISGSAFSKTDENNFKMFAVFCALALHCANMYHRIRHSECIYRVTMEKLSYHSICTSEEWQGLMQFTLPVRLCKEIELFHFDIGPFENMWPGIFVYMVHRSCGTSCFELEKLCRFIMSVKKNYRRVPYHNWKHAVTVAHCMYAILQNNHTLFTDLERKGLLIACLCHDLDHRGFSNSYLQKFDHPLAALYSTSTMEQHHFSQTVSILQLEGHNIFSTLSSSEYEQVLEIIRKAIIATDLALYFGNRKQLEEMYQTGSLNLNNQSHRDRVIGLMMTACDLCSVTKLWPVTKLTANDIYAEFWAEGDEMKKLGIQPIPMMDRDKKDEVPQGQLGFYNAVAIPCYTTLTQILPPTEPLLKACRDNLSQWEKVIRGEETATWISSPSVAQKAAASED

[8] = system: HMEC; experiment: Caspase3/7 Glo apoptosis assay; assay type: cell-based, human; conditions: 5 hours, staurosporine 1μM positive control
Outline: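 HMEC grown in MEGM complete medium were seeded at 10,000 cells/well and left 18–24 h. They were then exposed to test compound or vehicle (DMSO ≤0.2%), with 1μM staurosporine as positive control. Apoptosis was read as Caspase3/7 Glo luminescence from cleavage of a caspase 3/7 substrate.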

[9] = molecular target: PDE11A (Homo sapiens, UniProt Q9HCR9); experiment: Recombinant PDE isozyme IMAP FP assay; assay type: biochemical; conditions: SS tested up to 200 μM
Chain of PDE11A (Q9HCR9 whole entry): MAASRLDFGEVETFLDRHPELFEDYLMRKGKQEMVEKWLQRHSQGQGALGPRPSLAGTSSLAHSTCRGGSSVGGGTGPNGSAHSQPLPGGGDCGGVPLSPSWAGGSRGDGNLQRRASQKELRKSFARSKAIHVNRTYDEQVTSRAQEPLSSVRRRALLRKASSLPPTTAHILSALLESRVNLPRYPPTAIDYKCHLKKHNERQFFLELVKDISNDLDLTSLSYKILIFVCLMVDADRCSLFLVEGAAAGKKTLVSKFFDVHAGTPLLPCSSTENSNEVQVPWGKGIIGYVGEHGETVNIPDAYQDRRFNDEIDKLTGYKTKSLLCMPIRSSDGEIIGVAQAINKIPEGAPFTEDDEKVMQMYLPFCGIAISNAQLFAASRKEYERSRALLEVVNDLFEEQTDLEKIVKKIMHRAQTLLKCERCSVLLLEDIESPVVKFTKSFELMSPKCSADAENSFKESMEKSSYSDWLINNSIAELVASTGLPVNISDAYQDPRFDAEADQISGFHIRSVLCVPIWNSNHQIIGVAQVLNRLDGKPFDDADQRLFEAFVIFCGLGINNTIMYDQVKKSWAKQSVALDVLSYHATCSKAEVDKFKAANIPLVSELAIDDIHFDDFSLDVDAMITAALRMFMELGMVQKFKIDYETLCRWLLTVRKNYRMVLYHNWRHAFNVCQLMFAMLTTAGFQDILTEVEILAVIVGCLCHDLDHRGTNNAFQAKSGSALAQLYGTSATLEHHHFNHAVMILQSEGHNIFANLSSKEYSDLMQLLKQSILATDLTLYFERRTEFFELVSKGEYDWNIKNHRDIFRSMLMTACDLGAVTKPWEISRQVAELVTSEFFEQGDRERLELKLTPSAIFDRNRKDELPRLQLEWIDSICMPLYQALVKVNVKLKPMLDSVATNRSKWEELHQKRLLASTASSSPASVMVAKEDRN

[10] = system: COX-1; conditions: read-out: IC50 to inhibit COX-1; cited from earlier work
[11] = system: HMEC; experiment: Intracellular cGMP assay; assay type: cell-based, human; conditions: 30 minutes of treatment
Outline: (§2)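 Cells were seeded at 1×10^6 per 10 cm dish: HMEC in MEGM, MDA-MB-231 in RPMI 1640 with 1.5% FBS. After 48 h they were exposed to test compound or vehicle for 30 min, then lysed. Intracellular cGMP was measured by direct competitive EIA, optical density at 630 nm.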

[12] = molecular target: PDE6C (Homo sapiens, UniProt P51160); experiment: Recombinant PDE isozyme IMAP FP assay; assay type: biochemical; conditions: cGMP substrate; SS tested up to 200 μM
Chain of PDE6C (P51160 whole entry): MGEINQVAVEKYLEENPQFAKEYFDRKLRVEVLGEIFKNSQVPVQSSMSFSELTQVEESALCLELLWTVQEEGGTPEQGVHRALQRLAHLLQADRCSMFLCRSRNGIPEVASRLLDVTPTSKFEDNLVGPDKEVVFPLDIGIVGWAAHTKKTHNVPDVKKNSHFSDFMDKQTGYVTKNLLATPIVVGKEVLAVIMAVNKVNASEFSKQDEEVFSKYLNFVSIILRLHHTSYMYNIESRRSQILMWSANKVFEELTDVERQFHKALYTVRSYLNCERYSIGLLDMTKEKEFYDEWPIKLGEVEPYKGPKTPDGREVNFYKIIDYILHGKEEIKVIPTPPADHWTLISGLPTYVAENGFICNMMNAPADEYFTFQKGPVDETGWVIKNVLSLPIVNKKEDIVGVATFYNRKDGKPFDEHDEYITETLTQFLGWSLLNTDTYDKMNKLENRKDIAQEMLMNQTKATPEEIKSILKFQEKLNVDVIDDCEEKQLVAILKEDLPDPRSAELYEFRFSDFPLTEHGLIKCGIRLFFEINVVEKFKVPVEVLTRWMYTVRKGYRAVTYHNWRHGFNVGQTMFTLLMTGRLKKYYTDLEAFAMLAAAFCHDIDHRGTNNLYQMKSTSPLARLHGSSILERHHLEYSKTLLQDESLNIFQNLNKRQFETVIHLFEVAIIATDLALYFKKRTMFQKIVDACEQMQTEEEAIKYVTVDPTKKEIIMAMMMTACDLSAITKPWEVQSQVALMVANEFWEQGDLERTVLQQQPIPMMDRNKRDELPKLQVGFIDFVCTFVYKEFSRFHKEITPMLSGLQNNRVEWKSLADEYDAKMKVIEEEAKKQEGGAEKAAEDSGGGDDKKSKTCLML

[13] = system: PDE activity in SK-BR-3 and MDA-MB-231 cell lysates; experiment: IMAP FP PDE assay in tumor cell lysates; assay type: biochemical, human; conditions: for inhibition of cGMP hydrolysis: tumor cell lysates, TAMRA-cGMP substrate
[14] = molecular target: PDE7A (Homo sapiens, UniProt Q13946); experiment: Recombinant PDE isozyme IMAP FP assay; assay type: biochemical; conditions: cAMP substrate; SS tested up to 200 μM
Chain of PDE7A (Q13946 whole entry): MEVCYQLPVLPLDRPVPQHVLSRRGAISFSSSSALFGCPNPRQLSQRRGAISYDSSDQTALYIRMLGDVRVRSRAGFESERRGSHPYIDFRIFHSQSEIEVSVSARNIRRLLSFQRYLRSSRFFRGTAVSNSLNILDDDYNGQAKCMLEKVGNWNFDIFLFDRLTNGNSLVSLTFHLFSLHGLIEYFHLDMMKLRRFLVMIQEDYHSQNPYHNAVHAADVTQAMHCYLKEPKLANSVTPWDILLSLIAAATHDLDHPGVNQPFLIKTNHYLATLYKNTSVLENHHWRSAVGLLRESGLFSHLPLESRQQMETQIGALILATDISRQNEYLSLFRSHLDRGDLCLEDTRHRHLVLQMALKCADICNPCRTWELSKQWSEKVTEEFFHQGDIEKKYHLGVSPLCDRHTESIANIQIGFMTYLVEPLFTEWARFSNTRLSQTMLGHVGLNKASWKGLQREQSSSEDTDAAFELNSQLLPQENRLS

[15] = system: normal human mammary epithelial cells (HMEC); experiment: Growth assay; assay type: cell-based; conditions: 72 h, read-out: growth inhibition IC50
Outline: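 Primary normal mammary epithelial cells were grown in MEGM complete medium and seeded at 5,000/well. After 18–24 h they received test compound or vehicle for 72 h (DMSO ≤0.2%). ATP-based luminescence (CellTiter-Glo) measured viable cells.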

[16] = molecular target: PDE4A (Homo sapiens, UniProt P27815); experiment: Recombinant PDE isozyme IMAP FP assay; assay type: biochemical; conditions: cAMP substrate; SS tested up to 200 μM
Chain of PDE4A (P27815 whole entry): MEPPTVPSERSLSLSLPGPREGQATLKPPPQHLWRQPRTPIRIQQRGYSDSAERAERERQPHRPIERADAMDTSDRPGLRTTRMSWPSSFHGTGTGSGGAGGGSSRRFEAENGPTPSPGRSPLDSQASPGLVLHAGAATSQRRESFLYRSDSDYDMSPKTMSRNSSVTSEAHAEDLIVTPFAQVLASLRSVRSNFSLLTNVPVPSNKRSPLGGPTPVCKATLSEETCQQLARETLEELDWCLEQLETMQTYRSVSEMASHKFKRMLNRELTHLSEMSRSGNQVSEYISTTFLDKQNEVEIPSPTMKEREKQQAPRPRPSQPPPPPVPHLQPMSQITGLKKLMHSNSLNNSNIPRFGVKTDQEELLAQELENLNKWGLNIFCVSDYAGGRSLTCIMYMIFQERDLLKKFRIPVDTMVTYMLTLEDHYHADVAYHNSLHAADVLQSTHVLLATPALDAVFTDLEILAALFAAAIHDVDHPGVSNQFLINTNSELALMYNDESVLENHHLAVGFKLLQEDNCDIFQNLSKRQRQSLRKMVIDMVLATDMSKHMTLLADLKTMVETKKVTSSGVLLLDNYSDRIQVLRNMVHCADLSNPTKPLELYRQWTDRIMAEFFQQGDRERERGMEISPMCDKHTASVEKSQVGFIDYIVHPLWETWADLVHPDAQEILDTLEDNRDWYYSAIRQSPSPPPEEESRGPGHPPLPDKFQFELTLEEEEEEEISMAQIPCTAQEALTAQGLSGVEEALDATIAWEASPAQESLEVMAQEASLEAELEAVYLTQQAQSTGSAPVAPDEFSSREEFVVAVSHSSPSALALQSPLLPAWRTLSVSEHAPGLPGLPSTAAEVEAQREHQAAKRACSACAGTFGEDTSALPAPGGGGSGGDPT

[17] = system: MDA-MB-231, SKBR3, and ZR75-1 cells; experiment: Caspase3/7 Glo apoptosis assay; assay type: cell-based, human; conditions: 100 μM, 5 hours
Outline: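 MDA-MB-231 and SK-BR-3 cells were kept in RPMI 1640 with 10% FBS, with serum cut to 1.5% FBS for the assay, at 37°C and 5% CO2. Cells were seeded at 10,000/well, rested 18–24 h, then given test compound or vehicle (DMSO ≤0.2%). Caspase 3/7 activation was read as luminescence from Caspase3/7 Glo substrate cleavage.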

[18] = system: MDA-MB-231 cells; experiment: Intracellular cGMP assay; assay type: cell-based, human
Outline: as §2

[19] = system: PDE activity in HMEC lysates; experiment: IMAP FP PDE assay in HMEC lysates; assay type: biochemical, human
Outline: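 HMEC were lysed in ice-cold buffer (20mM Tris-acetate, 5mM Mg acetate, 1mM EGTA, 0.8% Triton X-100, 50mM NaF, protease inhibitors, pH 7.4) and cleared at 10,000g, 10 min, 4°C. Lysate at 0.25 mg/mL was preincubated with test compound 30 min at 30°C. Substrate was 25 nM each Fl-cAMP and TAMRA-cGMP, run 90 min at 30°C. Reactions were stopped with IMAP binding reagent and read by FP (DMSO ≤2%). IC50 came from 10 concentrations, ≥2 replicates.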

[20] = system: ZR75-1 breast tumor cells; experiment: Growth assay; assay type: cell-based; conditions: Homo sapiens, ZR-75-1, 72 h, read-out: growth inhibition IC50
Outline: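 Cells seeded at 5,000/well were rested 18–24 h, then treated with test compound or vehicle for 72 h (DMSO ≤0.2%). Growth was scored as viable-cell ATP luminescence (CellTiter-Glo) against vehicle.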

[21] = molecular target: PDE8A (Homo sapiens, UniProt O60658); experiment: Recombinant PDE isozyme IMAP FP assay; assay type: biochemical; conditions: cAMP substrate; SS tested up to 200 μM
Chain of PDE8A (O60658 whole entry): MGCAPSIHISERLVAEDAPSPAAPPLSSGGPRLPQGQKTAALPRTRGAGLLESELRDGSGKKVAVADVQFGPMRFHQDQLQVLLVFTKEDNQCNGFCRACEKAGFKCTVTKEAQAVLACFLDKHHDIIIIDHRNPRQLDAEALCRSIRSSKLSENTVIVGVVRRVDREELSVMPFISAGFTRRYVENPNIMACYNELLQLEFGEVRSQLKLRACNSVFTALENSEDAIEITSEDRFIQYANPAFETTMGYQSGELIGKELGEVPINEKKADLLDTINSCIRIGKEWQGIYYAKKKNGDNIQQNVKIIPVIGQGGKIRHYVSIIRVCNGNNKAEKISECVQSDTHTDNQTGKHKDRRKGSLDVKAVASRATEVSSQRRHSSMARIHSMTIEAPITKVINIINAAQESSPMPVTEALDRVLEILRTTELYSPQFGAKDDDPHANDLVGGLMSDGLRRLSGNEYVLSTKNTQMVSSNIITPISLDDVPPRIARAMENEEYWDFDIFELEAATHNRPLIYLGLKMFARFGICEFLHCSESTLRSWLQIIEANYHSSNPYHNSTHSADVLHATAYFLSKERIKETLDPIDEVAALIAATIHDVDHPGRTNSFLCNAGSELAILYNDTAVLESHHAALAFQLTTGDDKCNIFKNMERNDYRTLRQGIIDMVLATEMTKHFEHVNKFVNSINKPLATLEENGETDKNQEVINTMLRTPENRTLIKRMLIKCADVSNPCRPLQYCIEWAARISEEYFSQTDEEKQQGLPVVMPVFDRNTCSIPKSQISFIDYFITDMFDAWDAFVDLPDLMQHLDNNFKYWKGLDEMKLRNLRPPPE

[22] = system: PKG (VASP phosphorylation) in MDA-MB-231 cells; experiment: VASP Ser239 phosphorylation western blot; assay type: cell-based, human
Outline: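 MDA-MB-231 cells were treated with test compound across doses and times, then lysed in Tris-acetate/Triton X-100/NaF buffer at pH 7.4. Lysate (30 μg protein) was separated by 12% SDS-PAGE and transferred to nitrocellulose, blocked in 5% BSA in TBS-0.05% Tween-20. Blots were probed for phospho-VASP Ser239 and total VASP with HRP secondaries and detected by chemiluminescence on film.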

[23] = system: breast tumor cells; experiment: TUNEL labeling; assay type: cell-based, human; conditions: data not shown
[24] = MDA-MB-231, 30 minutes of treatment
[25] = breast tumor cells, line not given

SMILES: CCCCCC[C@@H]([C@@H](C)O)n1cnc2c(N)ncnc21 (racemic) [EHNA]
tumor cell growth inhibitory activity [1]: none were found to be active

SMILES: CC/C(=C\C(=N/O)C(N)=O)C(C)[N+](=O)[O-] (racemic) [NOR-3, (±)-(E)-Ethyl-2-((E)-hydroxyimino)-5-nitro-3-hexenamide]
tumor cell growth inhibitory activity [1]: inhibited the growth

SMILES: COCc1nc2c([nH]1)c(=O)n(C)c(=O)n2CC(C)C [8-methoxymethyl-IBMX]
tumor cell growth inhibitory activity [1]: none were found to be active

SMILES: CC(C)Cn1c(=O)n(C)c(=O)c2[nH]cnc21 [IBMX, 3-Isobutyl-1-methylxanthine]
tumor cell growth inhibitory activity [1]: none were found to be active

SMILES: O=C1C(Nc2ccccc2)=CC(=O)c2ncccc21 [LY83583]
effect on sensitivity to growth inhibition by doxorubicin ([2]; MDA-MB-231, control experiment, data not shown): ineffective

IC50 [3]: 14.3 µM
SMILES: Clc1cccc(Nc2nnc(-c3ccccc3)c3ccccc23)c1 [MY5445, 1-(3-chloroanilino)-4-phenylphthalazine]
tumor cell growth inhibitory activity [1]: inhibited breast tumor cell growth

SMILES: CSc1ccc(/C=C2/C(C)=C(CC(=O)O)c3cc(F)ccc32)cc1 [SS, sulindac sulfide]
IC50, cGMP hydrolysis by PDE9A [4]: Inactive
IC50 [5]: 59 µM
effect on cell cycle distribution [6]: did not have a significant effect
IC50, cAMP hydrolysis by PDE10A ([7]; cAMP substrate): Inactive
IC50, cGMP hydrolysis by PDE10A ([7]; cGMP substrate): Inactive
activation of caspases 3 and 7 [8]: resistant
IC50, cAMP hydrolysis by PDE11A ([9]; cAMP substrate): Inactive
IC50, cGMP hydrolysis by PDE11A ([9]; cGMP substrate): Inactive
increase of intracellular cGMP levels [11]: failed to induce cGMP levels
IC50, cGMP hydrolysis by PDE6C [12]: Inactive
inhibition of cAMP hydrolysis ([13]; breast tumor cell lysates, Fl-cAMP substrate): did not significantly affect
inhibition of cGMP hydrolysis [13]: inhibited cGMP hydrolysis
IC50, cAMP hydrolysis by PDE7A [14]: Inactive
IC50 [15]: 163 µM
change of growth inhibition IC50 after pre-treatment with GC activator NOR-3 ([2]; 1 hour pretreatment with NOR-3, 72 hours of SS treatment): significant reduction in the IC50 value
IC50, cAMP hydrolysis by PDE4A [16]: Inactive
inhibition of cAMP hydrolysis [19]: did not affect
inhibition of cGMP hydrolysis [19]: did not affect
IC50 [20]: 76 µM
IC50, cAMP hydrolysis by PDE8A [21]: Inactive
VASP phosphorylation at serine 239 (p-VASP levels) ([22]; MDA-MB-231, dose- and time-dependent): increased the levels of phosphorylated VASP
TUNEL labeling [23]: increased TUNEL labeling

SMILES: COc1cc2c(cc1OC)-c1c/c(=N\c3c(C)cc(C)cc3C)n(C)c(=O)n1CC2 [Trequinsin, trequinsin]
tumor cell growth inhibitory activity [1]: inhibited breast tumor cell growth

SMILES: OCCN(CCO)c1nc(N2CCCCC2)c2nc(N(CCO)CCO)nc(N3CCCCC3)c2n1 [dipyridamole]
tumor cell growth inhibitory activity [1]: none were found to be active

SMILES: C=C[C@@]1(C)CC(=O)[C@]2(O)[C@@]3(C)[C@@H](O)CCC(C)(C)[C@@H]3[C@H](O)[C@H](OC(C)=O)[C@@]2(C)O1 [forskolin]
tumor cell growth inhibitory activity [1]: no significant growth inhibitory activity

SMILES: Cc1[nH]c(=O)c(C#N)cc1-c1ccncc1 [milrinone]
tumor cell growth inhibitory activity [1]: none were found to be active

SMILES: COc1ccc(C2CNC(=O)C2)cc1OC1CCCC1 (centres unmarked) [rolipram]
tumor cell growth inhibitory activity [1]: none were found to be active

SMILES: CCCc1nn(C)c2c(=O)[nH]c(-c3cc(S(=O)(=O)N4CCN(C)CC4)ccc3OCC)nc12 [sildenafil]
inhibition of cGMP hydrolysis [13]: inhibit the majority of cGMP PDE activity
increase of intracellular cGMP levels [18, 25]: unable to significantly increase intracellular cGMP levels
tumor cell growth inhibitory activity [1]: none were found to be active; also recorded: unable to inhibit breast tumor cell growth
PKG activation [22, 25]: unable to significantly increase intracellular cGMP levels or activate PKG

SMILES: CN[C@@H]1C[C@H]2O[C@@](C)([C@@H]1OC)n1c3ccccc3c3c4c(c5c6ccccc6n2c5c31)C(=O)NC4 [staurosporine]
activation of caspases 3 and 7 [8]: increased caspase activity

SMILES: CCCOc1ccccc1-c1nc2nn[nH]c2c(=O)[nH]1 [zaprinast]
tumor cell growth inhibitory activity [1]: none were found to be active
